Test results as given in ChEMBL document CHEMBL1144443, “Novel 3D pharmacophore of alpha-MSH/gamma-MSH hybrids leads to selective human MC1R and MC3R analogues” (J Med Chem, 2005).
Where a SMILES comes first, the peptide text is derived from it. [ ]: non-standard residue; d: D form. d2Nal = N[C@H](Cc1ccc2ccccc2c1)C(=O)O; Nle = CCCC[C@H](N)C(=O)O

What was measured:
Melanocortin receptor 4 [1] = biological target: T1, Melanocortin receptor 4 (Homo sapiens, UniProt P32245); assay type: cell-based, HEK293
Melanocortin receptor 4 [2] = biological target: T1, Melanocortin receptor 4; test: Effective concentration for intracellular cAMP accumulation in human melanocortin 4 receptor expressing HEK 293 cells; (N = 4); assay type: functional, cell-based, HEK293
Melanocortin receptor 3 [3] = biological target: T2, Melanocortin receptor 3 (Homo sapiens, UniProt P41968); test: Effective concentration for intracellular cAMP accumulation in human melanocortin 3 receptor expressing HEK 293 cells; (N = 4); assay type: functional, cell-based, HEK293
Summary of the method: (§1)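 HEK293 cells transfected with human MCRs, grown in MEM with 10% FBS, seeded 48 h before at 100 000 cells/well. Stopped with ice-cold Tris/EDTA, boiled 15 min, centrifuged; cAMP in supernatant measured by competitive binding kit. EC50 and maximal response by nonlinear least-squares fit.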

Melanocortin receptor 5 [4] = biological target: T3, Melanocortin receptor 5 (Homo sapiens, UniProt P33032); assay type: cell-based, HEK293
Melanocortin receptor 3 [5] = biological target: T2, Melanocortin receptor 3; assay type: cell-based, HEK293
Melanocortin receptor 5 [6] = biological target: T3, Melanocortin receptor 5; test: Effective concentration for intracellular cAMP accumulation in human melanocortin 5 receptor expressing HEK 293 cells; (N = 4); assay type: functional, cell-based, HEK293; summary of the method: as §1
[7] = biological target: T4, Melanocyte-stimulating hormone receptor (Homo sapiens, UniProt Q01726); assay type: cell-based, HEK293
Target sequence in this assay (Q01726 whole entry): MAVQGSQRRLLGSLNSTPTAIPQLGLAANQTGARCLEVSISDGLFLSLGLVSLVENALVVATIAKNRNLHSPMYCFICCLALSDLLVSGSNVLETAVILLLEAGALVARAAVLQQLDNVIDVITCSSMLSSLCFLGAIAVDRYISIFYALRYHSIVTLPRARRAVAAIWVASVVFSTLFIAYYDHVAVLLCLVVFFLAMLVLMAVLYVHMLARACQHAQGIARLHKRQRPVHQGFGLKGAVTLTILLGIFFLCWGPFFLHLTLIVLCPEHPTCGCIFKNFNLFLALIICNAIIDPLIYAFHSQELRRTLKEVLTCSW

[8] = biological target: T4, Melanocyte-stimulating hormone receptor; test: Effective concentration for intracellular cAMP accumulation in human melanocortin 1 receptor expressing HEK 293 cells; (N = 4); assay type: functional, cell-based, HEK293; summary of the method: as §1
Target sequence in this assay (Q01726 whole entry): as above

Melanocortin receptor 5 [9] = biological target: T3, Melanocortin receptor 5; test: Effective concentration for intracellular cAMP accumulation in human melanocortin 5 receptor expressing HEK 293 cells; (N = 4), No activity; assay type: functional, cell-based; conditions: hek293
Summary of the method: as §1, with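 “cells/well. Preincubated 1 min at 37 °C in EBSS with IBMX, then exposed 3 min at 37 °C to peptide (10^-10 to 10^-5 M).” for “cells/well.”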

[10] = biological target: T4, Melanocyte-stimulating hormone receptor; test: Maximal effect on human melanocortin 1 receptor expressing HEK 293 cells; assay type: functional, cell-based; conditions: HEK293; summary of the method: as §1
Target sequence in this assay (Q01726 whole entry, looked up): as the sequence (Q01726 whole entry) above

Melanocortin receptor 5 [11] = biological target: T3, Melanocortin receptor 5; test: Maximal effect on human melanocortin 5 receptor expressing HEK 293 cells; assay type: functional, cell-based; conditions: HEK293; summary of the method: as §1
Melanocortin receptor 3 [12] = biological target: T2, Melanocortin receptor 3; test: Maximal effect on human melanocortin 3 receptor expressing HEK 293 cells; assay type: functional, cell-based; conditions: HEK293; summary of the method: as §1
Melanocortin receptor 4 [13] = biological target: T1, Melanocortin receptor 4; conditions: HEK293

T1 sequence (P32245 whole entry): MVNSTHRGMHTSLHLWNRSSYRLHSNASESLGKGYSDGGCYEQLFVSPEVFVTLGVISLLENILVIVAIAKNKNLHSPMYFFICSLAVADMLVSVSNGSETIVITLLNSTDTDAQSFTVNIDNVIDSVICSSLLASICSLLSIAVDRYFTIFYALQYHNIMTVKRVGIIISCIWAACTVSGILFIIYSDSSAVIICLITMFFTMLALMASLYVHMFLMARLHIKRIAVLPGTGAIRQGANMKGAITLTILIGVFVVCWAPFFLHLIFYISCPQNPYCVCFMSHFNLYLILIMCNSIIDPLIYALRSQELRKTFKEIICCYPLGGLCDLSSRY
T2 sequence (P41968 whole entry): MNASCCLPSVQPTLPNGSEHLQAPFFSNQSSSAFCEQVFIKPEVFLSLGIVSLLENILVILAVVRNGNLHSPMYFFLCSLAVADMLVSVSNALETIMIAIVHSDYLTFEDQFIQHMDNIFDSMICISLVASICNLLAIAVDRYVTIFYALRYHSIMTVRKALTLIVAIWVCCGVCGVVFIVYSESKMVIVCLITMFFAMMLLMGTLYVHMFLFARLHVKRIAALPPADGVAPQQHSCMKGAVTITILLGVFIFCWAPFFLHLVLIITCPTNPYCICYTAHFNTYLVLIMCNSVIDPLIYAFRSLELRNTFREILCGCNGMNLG
T3 sequence (P33032 whole entry): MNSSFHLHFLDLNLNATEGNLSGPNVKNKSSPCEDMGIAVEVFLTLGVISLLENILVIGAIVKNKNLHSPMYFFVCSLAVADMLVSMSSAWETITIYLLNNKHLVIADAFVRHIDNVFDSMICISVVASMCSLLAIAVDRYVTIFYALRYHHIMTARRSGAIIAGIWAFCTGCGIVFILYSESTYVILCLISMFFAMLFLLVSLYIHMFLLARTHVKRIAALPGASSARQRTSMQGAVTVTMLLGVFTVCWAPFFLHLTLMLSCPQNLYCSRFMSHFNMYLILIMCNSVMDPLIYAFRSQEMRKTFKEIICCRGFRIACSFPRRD

| Structure (SMILES) | IC50 (Melanocortin receptor 4 [1]) | EC50 (Melanocortin receptor 4 [2]) | EC50 (Melanocortin receptor 3 [3]) | IC50 [7] | IC50 (Melanocortin receptor 5 [4]) | EC50 [8] | IC50 (Melanocortin receptor 3 [5]) | EC50 (Melanocortin receptor 5 [6]) | further results |
| --- | --- | --- | --- | --- | --- | --- | --- | --- | --- |
| CCCC[C@H](NC(=O)[C@@H](NC(=O)[C@@H](N)Cc1ccc(O)cc1)C(C)C)C(=O)NCC(=O)N[C@@H](Cc1c[nH]cn1)C(=O)N[C@H](Cc1ccccc1)C(=O)N[C@@H](CCCN=C(N)N)C(=O)N[C@H](Cc1c[nH]c2ccccc12)C(=O)N[C@@H](CC(=O)O)C(=O)N[C@@H](CCCN=C(N)N)C(=O)N[C@@H](Cc1ccccc1)C(=O)NCC(N)=O | 17 nM | 29 nM | – | – | – | – | – | – | – |
| CCCC[C@H](NC(=O)[C@@H](NC(=O)[C@@H](N)Cc1ccc(O)cc1)C(C)C)C(=O)NCC(=O)N[C@H](Cc1ccc2ccccc2c1)C(=O)N[C@@H](Cc1ccccc1)C(=O)N[C@@H](CCCN=C(N)N)C(=O)N[C@@H](Cc1c[nH]c2ccccc12)C(=O)N[C@@H](CC(=O)O)C(=O)N[C@@H](CCCN=C(N)N)C(=O)N[C@@H](Cc1ccccc1)C(=O)NCC(N)=O | – | – | – | – | – | – | – | – | EC50 (Melanocortin receptor 3 [3]; hek293): > 10000 nM; IC50 (Melanocortin receptor 4 [1]; hek293): 1990 nM; EC50 (Melanocortin receptor 4 [2]; hek293): > 10000 nM; IC50 (Melanocortin receptor 5 [4]; hek293): 1000 nM; IC50 (Melanocortin receptor 3 [5]; hek293): 3000 nM; EC50 (Melanocortin receptor 5 [6]; hek293): 870 nM |
| CCCC[C@H](NC(=O)[C@@H](NC(=O)[C@@H](N)Cc1ccc(O)cc1)C(C)C)C(=O)NCC(=O)N1CCC[C@H]1C(=O)N[C@H](Cc1ccc2ccccc2c1)C(=O)N[C@@H](CCCN=C(N)N)C(=O)N[C@H](Cc1ccc2ccccc2c1)C(=O)N[C@@H](CC(=O)O)C(=O)N[C@@H](CCCN=C(N)N)C(=O)N[C@@H](Cc1ccccc1)C(=O)NCC(N)=O | 4 nM | 3.3 nM | 11 nM | 2 nM | 2 nM | 2 nM | 3 nM | – | EC50 (Melanocortin receptor 5 [9]): Not Active |
| CCCC[C@H](NC(=O)[C@@H](NC(=O)[C@@H](N)Cc1ccc(O)cc1)C(C)C)C(=O)NCC(=O)N[C@@H](Cc1c[nH]cn1)C(=O)N[C@H](Cc1ccccc1)C(=O)N[C@@H](CCCN=C(N)N)C(=O)N[C@H](Cc1ccc2ccccc2c1)C(=O)N[C@@H](CC(=O)O)C(=O)N[C@@H](CCCN=C(N)N)C(=O)N[C@@H](Cc1ccccc1)C(=O)NCC(N)=O | 6 nM | 36 nM | – | 0.7 nM | 5 nM | 2 nM | 6 nM | 200 nM | – |
| CCCC[C@H](NC(=O)[C@@H](NC(=O)[C@@H](N)Cc1ccc(O)cc1)C(C)C)C(=O)NCC(=O)N[C@@H](Cc1cnc[nH]1)C(=O)N[C@H](Cc1ccc2ccccc2c1)C(=O)N[C@@H](CCCNC(=N)N)C(=O)N[C@H](Cc1ccccc1)C(=O)N[C@@H](CC(=O)O)C(=O)N[C@@H](CCCNC(=N)N)C(=O)N[C@@H](Cc1ccccc1)C(=O)NCC(N)=O (H-YV[Nle]GH[d2Nal]R[dF]DRFG-NH2) | 20 nM | 2700 nM | 951 nM | 0.16 nM | 3.3 nM | 1.5 nM | 6 nM | 490 nM | – |
| CCCC[C@H](NC(=O)[C@@H](NC(=O)[C@@H](N)Cc1ccc(O)cc1)C(C)C)C(=O)NCC(=O)N[C@@H](Cc1c[nH]cn1)C(=O)N[C@@H](Cc1ccccc1)C(=O)N[C@@H](CCCN=C(N)N)C(=O)N[C@@H](Cc1c[nH]c2ccccc12)C(=O)N[C@@H](CC(=O)O)C(=O)N[C@@H](CCCN=C(N)N)C(=O)N[C@@H](Cc1ccccc1)C(=O)NCC(N)=O | 64 nM | – | – | – | – | – | – | – | – |
| CCCC[C@H](NC(=O)[C@@H](NC(=O)[C@@H](N)Cc1ccc(O)cc1)C(C)C)C(=O)NCC(=O)N1CCC[C@H]1C(=O)N[C@@H](Cc1ccccc1)C(=O)N[C@@H](CCCN=C(N)N)C(=O)N[C@H](Cc1ccc2ccccc2c1)C(=O)N[C@@H](CC(=O)O)C(=O)N[C@@H](CCCN=C(N)N)C(=O)N[C@@H](Cc1ccccc1)C(=O)NCC(N)=O | – | – | 13 nM | – | 650 nM | – | 32 nM | 250 nM | – |
| CCCC[C@H](NC(=O)[C@@H](NC(=O)[C@@H](N)Cc1ccc(O)cc1)C(C)C)C(=O)NCC(=O)N1CCC[C@H]1C(=O)N[C@@H](Cc1ccccc1)C(=O)N[C@@H](CCCN=C(N)N)C(=O)N[C@H](Cc1ccc2ccccc2c1)C(=O)N[C@@H](CC(=O)O)C(=O)N[C@@H](CCCN=C(N)N)C(=O)N[C@@H](Cc1ccccc1)C(=O)NCC(=O)O | – | – | – | – | – | – | – | – | Maximal effect [10]: 120%; Maximal effect (Melanocortin receptor 5 [11]): 46%; Maximal effect (Melanocortin receptor 3 [12]): 28%; Maximal effect (Melanocortin receptor 4 [13]): 14% |
| CCCC[C@H](NC(=O)[C@@H](NC(=O)[C@@H](N)Cc1ccc(O)cc1)C(C)C)C(=O)NCC(=O)N[C@@H](Cc1c[nH]cn1)C(=O)N[C@@H](Cc1ccccc1)C(=O)N[C@@H](CCCN=C(N)N)C(=O)N[C@@H](Cc1c[nH]c2ccccc12)C(=O)N[C@@H](CC(=O)O)C(=O)N[C@@H](CCCN=C(N)N)C(=O)N[C@@H](Cc1ccccc1)C(=O)NCC(=O)O | – | – | – | – | – | – | – | – | Maximal effect (Melanocortin receptor 4 [13]): 100% |
